# Pf Dd2 growth = inhibitors of Plasmodium falciparum Dd2 growth | P. falciparum Dd2 growth, SYBR Green, 72 h; active compounds read low | 94,000 compounds, 2.3% hits | activity change, % at 10 µM | AID 1159554; in the data active = activity change below about -80%
# IDH1 mut inh = IDH1 R132H (human) inhibition; O75874; IDH1 R132H reductase, diaphorase/resazurin fluorescence, 60 min; inhibition, % at 10 µM; 70,000 compounds, 0.18% hits; in the data active = inhibition above about 34%;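 also: 0% = DMSO and 100% = no enzyme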
# Target sequence (O75874 whole entry R132H): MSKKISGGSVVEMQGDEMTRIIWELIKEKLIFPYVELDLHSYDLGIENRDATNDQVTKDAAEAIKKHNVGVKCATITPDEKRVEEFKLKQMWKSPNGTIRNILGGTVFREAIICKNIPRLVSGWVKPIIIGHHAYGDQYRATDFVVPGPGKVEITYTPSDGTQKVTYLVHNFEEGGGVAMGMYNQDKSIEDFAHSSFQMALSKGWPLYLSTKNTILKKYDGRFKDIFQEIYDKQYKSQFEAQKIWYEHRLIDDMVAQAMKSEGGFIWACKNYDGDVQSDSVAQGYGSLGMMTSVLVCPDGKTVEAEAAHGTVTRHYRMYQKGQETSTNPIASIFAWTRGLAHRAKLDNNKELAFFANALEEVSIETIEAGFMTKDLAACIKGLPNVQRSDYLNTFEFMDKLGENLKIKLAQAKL
# T cruzi growth = T. cruzi proliferation inhibition. T. cruzi beta-gal in NIH3T3, GalScreen luminescence, 90 h. inhibition, % at 8.34 µM. 77,000 compounds, 5.9% hits;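 active = mean inhibition above about 93%, with at least 55% of replicates each passing it, limit read from the data, passing the limit was not always enough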
# GASC1 inh = KDM4C (human) demethylase inhibition; Q9H3R0; GST-KDM4C 2-372, H3K9me3 peptide, LANCE TR-FRET; inhibition, % at 12.5 µM; 96,000 compounds, 0.15% hits; AID 720574;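 active = mean replicate inhibition above about 25%, with at least 55% of replicates also reaching it, limit read from the data, passing the limit was not always enough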
#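 material = GST-tagged GASC-1 (JMJD2C) catalytic fragment, aa 2-372 | amount = enzyme final amount 10 nM | medium = HEPES buffer, pH 7.5, plus ascorbate | also added = H3K9me3 peptide substrate, Fe(II), 2-oxoglutarate | dosing = single dose | times = 30 min demethylation and 1 h detection at room temperature | detection = LANCE TR-FRET | read-out basis = Fall in 671/618 emission ratio as inhibition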
# Starred values were filed as active, the others as inactive; ? = inconclusive; nt = no result shown. In the library only some 5.9% were active in any assay of this set; here they are far more common.
SMILES,Pf Dd2 growth,IDH1 mut inh,T cruzi growth,GASC1 inh
Cn1c(CSc2ccnc3cc(Cl)ccc23)nnc1SCC(=O)c1ccc(Cl)s1,nt,0,nt,nt
C[C@@H]1CN([C@@H](C)CO)C(=O)c2c(c3ccccc3n2C)-c2ccccc2CO[C@@H]1CN(C)C(=O)c1cc(Cl)cc(Cl)c1,-87*,nt,nt,-4
COc1ccc(NC(=O)Nc2ccc3c(c2)C(=O)N([C@@H](C)CO)C[C@H](C)[C@H](CN(C)C(=O)Nc2ccc4c(c2)OCO4)OCCCC[C@@H](C)O3)cc1,-82*,nt,44,0
O=C(c1cccc(F)c1)N1CCCCN2[C@H](C1)[C@@H](c1ccc(-c3ccncc3)cc1)[C@@H]2CO,-7,nt,86,-1
COc1ccc(CN2CC3(C2)CN(C(=O)CN(C)C)[C@H](CO)c2[nH]c4cc(OC)ccc4c23)cc1,-88*,nt,nt,-1
O=C(Nc1cccc(F)c1)N1CCCCN2[C@H](CO)[C@H](c3ccc(C#Cc4ccccc4)cc3)[C@@H]2C1,-82*,nt,68,-1
C[C@@H]1CN([C@@H](C)CO)C(=O)c2cccc(NC(=O)Nc3ccccc3)c2O[C@@H]1CN(C)Cc1ccc(C(=O)Nc2ccccc2N)cc1,-94*,nt,69,1
COc1ccc(S(=O)(=O)N(C)C[C@H]2OCCCC[C@H](C)Oc3ccc(NC(=O)Nc4cccc5ccccc45)cc3C(=O)N([C@@H](C)CO)C[C@H]2C)cc1,-83*,4,43,-1
O=C(COc1ccc2ccccc2c1)Nc1ccc(O)cc1C(=O)O,nt,0,nt,nt
C=C(C)[C@@H]1CC=C(/C=N/NC(=O)CCCCCCC(=O)Nc2ccccc2O)CC1,nt,0,nt,nt
CCn1c(SCC(=O)c2ccc(OC)cc2)nnc1-c1ccc(C)cc1,nt,0,nt,nt
CCCC#Cc1ccc2c(c1)O[C@@H](CN(C)S(C)(=O)=O)[C@@H](C)CN([C@H](C)CO)S2(=O)=O,22,29,48,41*
C[C@H](CO)N1C[C@H](C)[C@@H](CN(C)Cc2ccc(-c3ccccc3)cc2)Oc2ccc(NC(=O)Nc3ccc(C(F)(F)F)cc3)cc2C1=O,-85*,nt,?,-1
C/C=C(C)\C=N\NC(=O)CCCCCCC(=O)Nc1ccccc1O,nt,0,nt,nt
C[C@@H]1CCCCO[C@@H](CN(C)Cc2ccc3c(c2)OCO3)[C@@H](C)CN([C@H](C)CO)C(=O)c2cc(NC(=O)CCCCCC(=O)Nc3ccccc3N)ccc2O1,-85*,0,nt,0
COc1ccc(C#Cc2ccc3c(c2)[C@H]2[C@H](CCN2C(=O)C2CCC2)[C@H](CO)N3)cc1,?,nt,nt,-5
COc1ccc2c3c(n(C)c2c1)[C@@H](CO)N(Cc1cccnc1)CC31CN(Cc2cccnc2)C1,52,nt,nt,nt
C[C@@H]1CN([C@@H](C)CO)C(=O)c2cc(NS(=O)(=O)c3ccccc3)ccc2O[C@H]1CN(C)Cc1ccc(C(=O)Nc2ccccc2N)cc1,-83*,0,nt,0
Cc1ccc2c(C)c(C(=O)Nc3sc4c(c3C(=O)NCc3cccnc3)CCCC4)oc2c1,nt,0,nt,nt
C[C@@H]1CCCCO[C@@H](CN(C)C(=O)C2CCCCC2)[C@@H](C)CN([C@H](C)CO)C(=O)c2cc(NS(=O)(=O)c3ccc(Cl)cc3)ccc2O1,-5,nt,59,0
C[C@H](CO)N1C[C@H](C)[C@@H](CN(C)Cc2ccc3c(c2)OCO3)Oc2ccc(NC(=O)Nc3ccccc3)cc2CC1=O,-83*,0,60,3
COc1cc(NC(=O)COc2ccccc2Cl)ccc1NC(=O)c1cc2ccccc2o1,nt,1,nt,nt
CCC(=O)N[C@@H]1CC[C@H](CCn2cc(-c3cccc(OC)c3)nn2)O[C@@H]1CO,-20,0,-41,29*
CC(C)NC(=O)Nc1ccc2c(c1)C(=O)N([C@H](C)CO)C[C@H](C)[C@H](CN(C)C(=O)Nc1cccc3ccccc13)OCCCC[C@@H](C)O2,-23,3,2,-1
O=S(=O)(Cc1ccccc1)N1[C@H](CO)[C@@H](c2ccccc2)C12CN(CCC(F)(F)F)C2,-84*,nt,nt,-1
SMILES,Pf Dd2 growth,IDH1 mut inh,T cruzi growth,GASC1 inh
C[C@@H]1CN([C@@H](C)CO)C(=O)c2cccc(NC(=O)Nc3ccc(C(F)(F)F)cc3)c2O[C@@H]1CN(C)S(=O)(=O)c1ccc(Cl)cc1,-67,0,107*,3
COc1ccc(C2C(C(=O)c3ccco3)C(=O)C(=O)N2CCN(C)C)cc1OC (stereo not given),nt,7,nt,nt
O=C(N/N=C/c1cccc(Br)c1)c1ccccc1O,nt,0,nt,nt
C=C1[C@H]2CC[C@@]3(C)[C@H](c4ccoc4)OC(=O)C[C@]13O[C@H]1C[C@H](O)C(C)(C)[C@H](CC(=O)OC)[C@]12C,nt,0,nt,nt
COc1ccc(NC(=O)Nc2ccc3c(c2)C(=O)N([C@H](C)CO)C[C@H](C)[C@@H](CN(C)C(=O)Nc2cccc4ccccc24)OCCCC[C@H](C)O3)cc1,-15,nt,35,0
COc1ccccc1S(=O)(=O)N(C)C[C@H]1OCc2cn(nn2)CCCC(=O)N([C@@H](C)CO)C[C@@H]1C,-89*,nt,-11,nt
C[C@@H]1CN([C@@H](C)CO)C(=O)c2cc(NS(=O)(=O)c3ccc(Cl)cc3)ccc2O[C@H]1CN(C)Cc1ccc(C(F)(F)F)cc1,2,1,85,3
CN1c2ccccc2Oc2nnc(N3CCN(c4ccccc4)CC3)cc21,nt,1,nt,nt
C[C@@H]1CCCCO[C@@H](CN(C)Cc2ccc(C(F)(F)F)cc2)[C@H](C)CN([C@H](C)CO)C(=O)c2cc(NC(=O)CCCN(C)C)ccc2O1,-89*,1,77,6
COc1cccc(C#Cc2ccc([C@H]3[C@@H](CO)N(C(=O)C4CCCCC4)[C@H]3C#N)cc2)c1,-95*,0,89,-4
CC(C)CC#Cc1ccc2c(c1)O[C@@H](CN(C)Cc1cccc(F)c1)[C@H](C)CN([C@H](C)CO)S2(=O)=O,-92*,0,50,0
Cc1ccc(S(=O)(=O)N(C)C[C@H]2Oc3cc(C#Cc4ccncc4)ccc3S(=O)(=O)N([C@H](C)CO)C[C@@H]2C)cc1,-81*,0,45,-18
C[C@@H]1CN([C@H](C)CO)C(=O)c2cc(C#CCc3ccccc3)cnc2O[C@H]1CN(C)C(=O)C1CCCCC1,-83*,2,105,0
COc1ccc2c3c([nH]c2c1)[C@@H](CO)N(Cc1cccc(F)c1)CC31CCN(CC2CC2)CC1,-80*,nt,nt,0
N#C[C@@H]1[C@H](c2ccc(C3=CCCCC3)cc2)[C@@H](CO)N1C(=O)NC1CCCC1,-83*,nt,nt,5
C[C@@H]1CCCCO[C@H](CN(C)C(=O)CCC(F)(F)F)[C@H](C)CN([C@@H](C)CO)C(=O)c2cc(NS(=O)(=O)c3ccccc3)ccc2O1,-28,91*,47,-2
O=C(CC1OCCN(Cc2ccccc2)C1=O)Nc1cccc(Cl)c1 (stereo not given),nt,0,nt,nt
CC(C)NC(=O)Nc1ccc2c(c1)CC(=O)N([C@@H](C)CO)C[C@@H](C)[C@H](CN(C)Cc1ccc(Cl)c(Cl)c1)O2,-82*,-2,nt,1
